Experimental data: ChEMBL document CHEMBL4393701, “Appendix A. dithioloquinolinethiones as new potential multitargeted antibacterial and antifungal agents: Synthesis, biological evaluation and molecular docking studies” (2019)
≈ marks a conversion by molar mass, not a printed value.

tested on: Bacillus cereus; assay: Antibacterial activity against Bacillus cereus clinical isolate after 24 hrs by iodonitrotetrazolium chloride dye based microdilution assay; type: functional; conditions: not given
Method in brief: (§1)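 Fresh overnight cultures adjusted spectrophotometrically to 1×10^5 CFU/mL, giving 1.0×10^4 CFU per well in tryptic soy broth. Compounds were dissolved in 5% DMSO and tested at 0.001-1.0 mg/ml by serial dilution; 5% DMSO was the negative control. After 24 h at 37 °C, 0.2 mg/mL INT solution was added for 30 min at 37 °C and OD read at 655 nm. MIC is the lowest concentration giving significant growth inhibition versus the positive control. Duplicates, repeated three times.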

MIC | SMILES
64.6 µM (≈ 30 µg/mL) | COc1cc2c3c(c1)-c1c(ssc1=S)C(C)(C)N3C(=O)/C2=C1\SC(=S)NC1=O

tested on: Bacillus cereus; assay: Bactericidal activity against Bacillus cereus clinical isolate incubated for 24 hrs followed by re-plating on tryptic soy broth; type: functional; conditions: not given
Method in brief: (§2)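 Bacteria were grown in tryptic soy broth, 1.0×10^4 CFU per well, with compounds in 5% DMSO at 0.001-1.0 mg/ml for 24 h at 37 °C. Then 10 µL was subcultured into fresh TSB. MBC is the lowest concentration showing no growth after subculture, taken as 99.5% kill of the original inoculum. Duplicates, repeated three times.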

SMILES | MBC
COc1cc2c3c(c1)-c1c(ssc1=S)C(C)(C)N3C(=O)/C2=C1\SC(=S)NC1=O | 129 µM (≈ 59.9 µg/mL)

tested on: Micrococcus flavus; assay: Antibacterial activity against Micrococcus flavus ATCC 10240 after 24 hrs by iodonitrotetrazolium chloride dye based microdilution method; type: functional; conditions: ATCC 10240, 24 h; method in brief: as §1

MIC | SMILES
96.9 µM (≈ 45 µg/mL) | COc1cc2c3c(c1)-c1c(ssc1=S)C(C)(C)N3C(=O)/C2=C1\SC(=S)NC1=O

tested on: Micrococcus flavus; assay: Bactericidal activity against Micrococcus flavus ATCC 10240 incubated for 24 hrs followed by re-plating on tryptic soy broth; type: functional; conditions: ATCC 10240, 24 h; method in brief: as §2

SMILES | MBC
COc1cc2c3c(c1)-c1c(ssc1=S)C(C)(C)N3C(=O)/C2=C1\SC(=S)NC1=O | 129 µM (≈ 59.9 µg/mL)

tested on: Staphylococcus aureus; assay: Antibacterial activity against Staphylococcus aureus ATCC 6538 after 24 hrs by iodonitrotetrazolium chloride dye based microdilution method; type: functional; conditions: ATCC 6538, 24 h; method in brief: as §1

MIC | SMILES
64.6 µM (≈ 30 µg/mL) | COc1cc2c3c(c1)-c1c(ssc1=S)C(C)(C)N3C(=O)/C2=C1\SC(=S)NC1=O

tested on: Staphylococcus aureus; assay: Bactericidal activity against Staphylococcus aureus ATCC 6538 incubated for 24 hrs followed by re-plating on tryptic soy broth; type: functional; conditions: ATCC 6538, 24 h; method in brief: as §2

SMILES | MBC
COc1cc2c3c(c1)-c1c(ssc1=S)C(C)(C)N3C(=O)/C2=C1\SC(=S)NC1=O | 129 µM (≈ 59.9 µg/mL)

tested on: Listeria monocytogenes; assay: Antibacterial activity against Listeria monocytogenes NCTC 7973 after 24 hrs by iodonitrotetrazolium chloride dye based microdilution method; type: functional; conditions: NCTC 7973, 24 h; method in brief: as §1

MIC | SMILES
258 µM (≈ 120 µg/mL) | COc1cc2c3c(c1)-c1c(ssc1=S)C(C)(C)N3C(=O)/C2=C1\SC(=S)NC1=O

tested on: Listeria monocytogenes; assay: Bactericidal activity against Listeria monocytogenes NCTC 7973 incubated for 24 hrs followed by re-plating on tryptic soy broth; type: functional; conditions: NCTC 7973, 24 h; method in brief: as §2

SMILES | MBC
COc1cc2c3c(c1)-c1c(ssc1=S)C(C)(C)N3C(=O)/C2=C1\SC(=S)NC1=O | 517 µM (≈ 240 µg/mL)

tested on: Enterobacter cloacae; assay: Antibacterial activity against Enterobacter cloacae clinical isolate after 24 hrs by iodonitrotetrazolium chloride dye based microdilution method; type: functional; conditions: not given; method in brief: as §1

MIC | SMILES
64.6 µM (≈ 30 µg/mL) | COc1cc2c3c(c1)-c1c(ssc1=S)C(C)(C)N3C(=O)/C2=C1\SC(=S)NC1=O

tested on: Enterobacter cloacae; assay: Bactericidal activity against Enterobacter cloacae incubated for 24 hrs followed by re-plating on tryptic soy broth; type: functional; conditions: not given; method in brief: as §2

SMILES | MBC
COc1cc2c3c(c1)-c1c(ssc1=S)C(C)(C)N3C(=O)/C2=C1\SC(=S)NC1=O | 129 µM (≈ 59.9 µg/mL)

tested on: Pseudomonas aeruginosa; assay: Antibacterial activity against Pseudomonas aeruginosa ATCC 27853 after 24 hrs by iodonitrotetrazolium chloride dye based microdilution method; type: functional; conditions: ATCC 27853, 24 h; method in brief: as §1

MIC | SMILES
129 µM (≈ 60 µg/mL) | COc1cc2c3c(c1)-c1c(ssc1=S)C(C)(C)N3C(=O)/C2=C1\SC(=S)NC1=O

tested on: Pseudomonas aeruginosa; assay: Bactericidal activity against Pseudomonas aeruginosa ATCC 27853 incubated for 24 hrs followed by re-plating on tryptic soy broth; type: functional; conditions: ATCC 27853, 24 h; method in brief: as §2

SMILES | MBC
COc1cc2c3c(c1)-c1c(ssc1=S)C(C)(C)N3C(=O)/C2=C1\SC(=S)NC1=O | 258 µM (≈ 120 µg/mL)

tested on: Salmonella typhimurium; assay: Antibacterial activity against Salmonella typhimurium ATCC 13311 after 24 hrs by iodonitrotetrazolium chloride dye based microdilution method; type: functional, Salmonella enterica subsp. enterica serovar Typhimurium; conditions: Salmonella enterica, ATCC 13311, 24 h; method in brief: as §1

MIC | SMILES
64.6 µM (≈ 30 µg/mL) | COc1cc2c3c(c1)-c1c(ssc1=S)C(C)(C)N3C(=O)/C2=C1\SC(=S)NC1=O

tested on: Salmonella typhimurium; assay: Bactericidal activity against Salmonella typhimurium ATCC 13311 incubated for 24 hrs followed by re-plating on tryptic soy broth; type: functional, Salmonella enterica subsp. enterica serovar Typhimurium; conditions: Salmonella enterica, ATCC 13311, 24 h; method in brief: as §2

SMILES | MBC
COc1cc2c3c(c1)-c1c(ssc1=S)C(C)(C)N3C(=O)/C2=C1\SC(=S)NC1=O | 129 µM (≈ 60 µg/mL)

tested on: Escherichia coli; assay: Antibacterial activity against Escherichia coli ATCC 35210 after 24 hrs by iodonitrotetrazolium chloride dye based microdilution method; type: functional; conditions: ATCC 35210, 24 h; method in brief: as §1

MIC | SMILES
96.9 µM (≈ 45 µg/mL) | COc1cc2c3c(c1)-c1c(ssc1=S)C(C)(C)N3C(=O)/C2=C1\SC(=S)NC1=O

tested on: Escherichia coli; assay: Bactericidal activity against Escherichia coli ATCC 35210 incubated for 24 hrs followed by re-plating on tryptic soy broth; type: functional; conditions: ATCC 35210, 24 h; method in brief: as §2

SMILES | MBC
COc1cc2c3c(c1)-c1c(ssc1=S)C(C)(C)N3C(=O)/C2=C1\SC(=S)NC1=O | 129 µM (≈ 59.9 µg/mL)

tested on: Aspergillus fumigatus; assay: Antifungal activity against Aspergillus fumigatus ATCC 1022 after 72 hrs by microdilution technique; type: functional; conditions: ATCC 1022, 72 h
Method in brief: (§3)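 Spores were washed off malt agar with 0.85% saline containing 0.1% Tween 80 and adjusted to about 1.0×10^5 per well. Compounds in 5% DMSO were serially diluted (0.001-1.0 mg/ml) in malt broth with inoculum. Plates were shaken at 160 rpm for 72 h at 28 °C. MIC is the lowest concentration without visible growth under a binocular microscope. Three independent experiments in duplicate.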

MIC | SMILES
25.8 ×10⁻² mM | COc1cc2c3c(c1)-c1c(ssc1=S)C(C)(C)N3C(=O)/C2=C1\SC(=S)NC1=O

tested on: Aspergillus fumigatus; assay: Fungicidal activity against Aspergillus fumigatus ATCC 1022 incubated for 72 hrs followed by sub-culturing on broth malt medium and measured after 72 hrs; type: functional; conditions: ATCC 1022, 72 h
Method in brief: (§4)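 After 72 h exposure in malt broth, 2 µL from test wells was subcultured into wells holding 100 µL broth and incubated a further 72 h at 28 °C. MFC is the lowest concentration with no visible growth, taken as 99.5% kill of the original inoculum. Three independent experiments in duplicate.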

SMILES | MFC
COc1cc2c3c(c1)-c1c(ssc1=S)C(C)(C)N3C(=O)/C2=C1\SC(=S)NC1=O | 51.6 ×10⁻² mM

tested on: Aspergillus versicolor; assay: Antifungal activity against Aspergillus versicolor ATCC 11730 after 72 hrs by microdilution method; type: functional; conditions: ATCC 11730, 72 h; method in brief: as §3

MIC | SMILES
12.9 ×10⁻² mM | COc1cc2c3c(c1)-c1c(ssc1=S)C(C)(C)N3C(=O)/C2=C1\SC(=S)NC1=O

tested on: Aspergillus versicolor; assay: Fungicidal activity against Aspergillus versicolor ATCC 11730 incubated for 72 hrs followed by sub-culturing on broth malt medium and measured after 72 hrs; type: functional; conditions: ATCC 11730, 72 h; method in brief: as §4

SMILES | MFC
COc1cc2c3c(c1)-c1c(ssc1=S)C(C)(C)N3C(=O)/C2=C1\SC(=S)NC1=O | 25.8 ×10⁻² mM

tested on: Aspergillus ochraceus; assay: Antifungal activity against Aspergillus ochraceus ATCC 12066 after 72 hrs by microdilution technique; type: functional; conditions: ATCC 12066, 72 h; method in brief: as §3

MIC | SMILES
1.72 ×10⁻² mM | COc1cc2c3c(c1)-c1c(ssc1=S)C(C)(C)N3C(=O)/C2=C1\SC(=S)NC1=O

tested on: Aspergillus ochraceus; assay: Fungicidal activity against Aspergillus ochraceus ATCC 12066 incubated for 72 hrs followed by sub-culturing on broth malt medium and measured after 72 hrs; type: functional; conditions: ATCC 12066, 72 h; method in brief: as §4

SMILES | MFC
COc1cc2c3c(c1)-c1c(ssc1=S)C(C)(C)N3C(=O)/C2=C1\SC(=S)NC1=O | 3.23 ×10⁻² mM

tested on: Aspergillus niger; assay: Antifungal activity against Aspergillus niger ATCC 6275 after 72 hrs by microdilution technique; type: functional; conditions: ATCC 6275, 72 h; method in brief: as §3

MIC | SMILES
25.8 ×10⁻² mM | COc1cc2c3c(c1)-c1c(ssc1=S)C(C)(C)N3C(=O)/C2=C1\SC(=S)NC1=O

tested on: Aspergillus niger; assay: Fungicidal activity against Aspergillus niger ATCC 6275 incubated for 72 hrs followed by sub-culturing on broth malt medium and measured after 72 hrs; type: functional; conditions: ATCC 6275, 72 h; method in brief: as §4

SMILES | MFC
COc1cc2c3c(c1)-c1c(ssc1=S)C(C)(C)N3C(=O)/C2=C1\SC(=S)NC1=O | 51.6 ×10⁻² mM

tested on: Trichoderma viride; assay: Antifungal activity against Trichoderma viride IAM 5061 after 72 hrs by microdilution technique; type: functional; conditions: IAM 5061, 72 h; method in brief: as §3

MIC | SMILES
1.72 ×10⁻² mM | COc1cc2c3c(c1)-c1c(ssc1=S)C(C)(C)N3C(=O)/C2=C1\SC(=S)NC1=O

tested on: Trichoderma viride; assay: Fungicidal activity against Trichoderma viride IAM 5061 incubated for 72 hrs followed by sub-culturing on broth malt medium and measured after 72 hrs; type: functional; conditions: IAM 5061, 72 h; method in brief: as §4

SMILES | MFC
COc1cc2c3c(c1)-c1c(ssc1=S)C(C)(C)N3C(=O)/C2=C1\SC(=S)NC1=O | 3.23 ×10⁻² mM

tested on: Penicillium ochrochloron; assay: Antifungal activity against Penicillium ochrochloron ATCC 9112 after 72 hrs by microdilution technique; type: functional; conditions: ATCC 9112, 72 h; method in brief: as §3

MIC | SMILES
3.23 ×10⁻² mM | COc1cc2c3c(c1)-c1c(ssc1=S)C(C)(C)N3C(=O)/C2=C1\SC(=S)NC1=O

tested on: Penicillium ochrochloron; assay: Fungicidal activity against Penicillium ochrochloron ATCC 9112 incubated for 72 hrs followed by sub-culturing on broth malt medium and measured after 72 hrs; type: functional; conditions: ATCC 9112, 72 h; method in brief: as §4

SMILES | MFC
COc1cc2c3c(c1)-c1c(ssc1=S)C(C)(C)N3C(=O)/C2=C1\SC(=S)NC1=O | 6.46 ×10⁻² mM

tested on: not listed separately; assay: Antifungal activity against Penicillium funiculosum ATCC 36839 after 72 hrs by microdilution technique; type: functional; conditions: Talaromyces pinophilus, ATCC 36839, 72 h; method in brief: as §3

MIC | SMILES
12.9 ×10⁻² mM | COc1cc2c3c(c1)-c1c(ssc1=S)C(C)(C)N3C(=O)/C2=C1\SC(=S)NC1=O

tested on: not listed separately; assay: Fungicidal activity against Penicillium funiculosum ATCC 36839 incubated for 72 hrs followed by sub-culturing on broth malt medium and measured after 72 hrs; type: functional; conditions: Talaromyces pinophilus, ATCC 36839, 72 h; method in brief: as §4

SMILES | MFC
COc1cc2c3c(c1)-c1c(ssc1=S)C(C)(C)N3C(=O)/C2=C1\SC(=S)NC1=O | 25.8 ×10⁻² mM

tested on: Penicillium cyclopium; assay: Antifungal activity against Penicillium verrucosum var. cyclopium food isolate after 72 hrs by microdilution technique; type: functional; conditions: not given; method in brief: as §3

MIC | SMILES
25.8 ×10⁻² mM | COc1cc2c3c(c1)-c1c(ssc1=S)C(C)(C)N3C(=O)/C2=C1\SC(=S)NC1=O

tested on: Penicillium cyclopium; assay: Fungicidal activity against Penicillium verrucosum var. cyclopium food isolate incubated for 72 hrs followed by sub-culturing on broth malt medium and measured after 72 hrs; type: functional; conditions: not given; method in brief: as §4

SMILES | MFC
COc1cc2c3c(c1)-c1c(ssc1=S)C(C)(C)N3C(=O)/C2=C1\SC(=S)NC1=O | 51.6 ×10⁻² mM
